Screening results from PubChem.
The entries come from a sample that favours hits as a whole.
H69AR growth 86K = proliferation blockers of H69AR lung cancer cells, primary screen, cell-based, human, 86K library; 85,000 compounds, 6% hits; viability, % at 10 µM; AID 598, 2007; H69AR lung tumor viability, ATP luminescence, 72 h; stronger effect = lower value;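 active = viability at or below 40%; inactive = viability above 40%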;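 also: multidrug resistant small cell line overexpressing MRP-1 efflux transporter; 100% = mean luminescence of untreated control wells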
PTEN del growth = growth suppression of PTEN-null HCT116, primary screen, cell-based, CellTiter-Glo | HCT116 PTEN-null viability, 60 h; stronger effect = lower value | AID 827, 2007 | viability, % at 10 µM | 140,000 compounds, 1.2% hits;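 active = viability at or below a set limit, 4 SD under the median of all tested compounds, cut at about 3.7% in these data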;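 also: PTEN knockout HCT116 line with beta catenin targeted HCT116 as companion control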
Lung fibro prol = antiproliferative effect on LL 47 fibroblasts – human, LL 47 cells, CellTiter-Glo luminescence, primary screen | viability, % at 10 µM | 85,000 compounds, 1.1% hits | LL 47 human lung fibroblast viability, ATP luminescence; stronger effect = lower value;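 active = viability at or below 50% in the single dose screen; inactive = viability above 50%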;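 also: compound exposure lasted 72 h before the ATP readout; 100% = median luminescence of untreated cell-only wells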
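material = human LL 47 lung fibroblast cells | dosing = compounds added from tenfold dosing solution, 0.1% DMSO final | timing = overnight cell rest, 72 h compound treatment at 37 °C | measured by = CellTiter-Glo luminescence measuring cellular ATP | evaluation = % viability versus median cells-only luminescence | control set = cell-only wells, no compound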
bCat KO growth = primary screen for growth suppressors in beta-catenin knockout HCT116 cells (colon tumor, human) | HCT116 beta-catenin knockout viability, CellTiter-Glo, 60 h; stronger effect = lower value | viability, % at 10 µM | 140,000 compounds, 1.5% hits;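 active = viability at or under a set limit, the compound median less 4 SD, cut at about 6% in these data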;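 also: 0% = Hyamine 1622 control at 20 µM and 100% = untreated cell control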
HUVEC prolif 384 = inhibitors of HUVEC proliferation, primary screen, cell-based, 384-well; CellTiter-Glo luminescence, 72 h; stronger effect = lower value; 86,000 compounds, 1.1% hits; viability, % at 10 µM (by protocol); AID 648, 2007;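 active = viability at or below 30%; inactive = viability above 30%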;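 also: 100% = median luminescence of DMSO-only cell control wells on each plate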
The depositor's hits bear a star; x = not tested or not shown.

SMILES	H69AR growth 86K	PTEN del growth	Lung fibro prol	bCat KO growth	HUVEC prolif 384
N#CC1=C(N)N(c2ccccc2)C(c2cccc([N+](=O)[O-])c2)C1(C#N)C#N (stereo not drawn)	10*	89	90	93	87
CCOC(=O)c1nc2ccccc2nc1C	x	104	x	91	x
O=C(CCNc1ccc(F)cc1)c1ccco1	1.1*	52	91	64	75
CCOC(=O)c1[nH]c(C)c(C(=O)Nc2ccc(C)cc2C)c1C	38*	23	64	29	67
Cc1cc(C(=O)NCC(=O)OCC(=O)N(C(C)C)C(C)C)ccc1[N+](=O)[O-]	x	90	x	96	x
COC(=O)c1sc(NC(=O)CSc2nc3cccnc3n2C2CCCCC2)nc1C	20*	91	89	84	56
Cc1ccc(Cl)cc1N1CCN(CC(=O)Nc2ccc(CN3CCCCC3)cc2)CC1	2.9*	53	28*	50	8.2*
CCOc1ccc(C(=O)NC(=S)NC2CCCC2)cc1[N+](=O)[O-]	x	91	x	90	x
O=C(c1cc(C2CC2)nc2ccc(Br)cc12)N1N=C(C(F)F)CC1(O)C(F)F (stereo not drawn)	17*	6	54	19	29*
COc1ccc(C(=O)N(NC(=O)Oc2ccccc2)C(C)(C)C)cc1	x	101	x	97	x
CCOC(=O)C(C)/C(C)=N/NC(N)=S (stereo not drawn)	x	110	x	103	x
CN=C1SC(CC(=O)Nc2sc3c(c2C#N)CCCC3)C(=O)N1C (stereo not drawn)	21*	91	98	93	87
O=C(Cn1cnc2sc(-c3ccccc3)cc2c1=O)NCc1ccco1	26*	45	68	49	54
CCC(CC)C1C(C#N)=C(N)Oc2n[nH]c(C)c21 (stereo not drawn)	13*	75	80	54	67
Oc1ccccc1-c1cc(-c2ccco2)[nH]n1	70	62	80	57	97
Cc1occc(=O)c1O	x	95	x	95	x
Cc1cc(N2CCC(C)CC2)nc(-n2nc(C)cc2C)n1	1.7*	49	93	37	121
CCOC(=O)N1CCN(C(=O)c2ccc3c(=O)n(Cc4ccc(Cl)cc4)c(=S)[nH]c3c2)CC1	13*	64	93	68	53
CCOc1ccc2[nH]c(=O)c(CN(Cc3ccc(C)cc3)C(=O)N3CCCC3)cc2c1	33*	81	89	93	90
O=C1NCCCC2c3cc(O)c4ccccc4c3OC12N1CCCCC1 (stereo not drawn)	20*	17	106	19	3.4*
C=CCn1c(SCC(=O)Nc2sccc2C(N)=O)nc2ccccc2c1=O	31*	76	88	76	59
O=C(Nc1ccc(OC(F)(F)C(F)F)c(NC(=O)c2cccc(F)c2)c1)c1cccc(F)c1	x	66	x	90	x
CC(C)(C)C(=O)NC(NC(=O)C(C)(C)C)c1ccc([N+](=O)[O-])cc1	x	98	x	95	x
COc1c(Cl)cc(Cl)cc1/C=C/C(=O)c1ccc(NC(=O)c2cccs2)cc1	x	1.8*	x	2.6*	x
CCc1cccc(CC)c1NC(=O)COn1nnc2ccc(C(F)(F)F)cc21	x	92	x	95	x
SMILES	H69AR growth 86K	PTEN del growth	Lung fibro prol	bCat KO growth	HUVEC prolif 384
CCCOc1ccc(-c2nc(C#N)c(NCCCn3ccnc3)o2)cc1	50	17	90	78	28*
O=C(CSc1nc2c(c(C(F)(F)F)n1)CCc1ccccc1-2)NCc1ccco1	30*	51	108	77	75
Cc1cc(=O)[nH]c(-n2[nH]c3c(c2=O)CCCC3)n1	x	83	x	83	x
O=C(NCCC1=CCCCC1)C1CCN(S(=O)(=O)c2ccc(Br)s2)CC1	x	71	x	70	x
Cc1ccc(S(=O)(=O)N(c2nc(NC(C)C)nc(NC(C)C)n2)n2cnnc2)cc1	x	81	x	83	x
CN(c1cccc(Cl)c1)S(=O)(=O)c1cccc(C(=O)NC2=NCCS2)c1	40*	44	100	46	89
CSc1ccc2c(c1)N(CCC1CCCCN1C)c1ccccc1S2 (stereo not drawn)	x	1.4*	x	1.2*	x
CCOc1cc(/C=C2/C(=O)N(c3ccccc3)N=C2C)ccc1OC(=O)c1cccs1	x	93	x	87	x
Nc1ccc2nc(-c3cccs3)[nH]c2c1	22*	97	87	90	71
CCCCCn1c(=O)[nH]c2cc(C(=O)N3CCN(CC)CC3)ccc2c1=O	80	95	92	90	99
COc1ccc(OC)c(Nc2cc(-c3ccccc3)nc(N)n2)c1	25*	13	64	13	44
CC1CCN(S(=O)(=O)c2cc(C(=O)N3CCN(c4ncccn4)CC3)ccc2Br)CC1	x	55	x	59	x
CCn1ncc(C2=NOC(C(=O)Nc3c(C)n(C)n(-c4ccccc4)c3=O)C2)c1C (stereo not drawn)	98	101	101	103	49
O=C(Oc1c(Cl)cc(Cl)c2cccnc12)c1cccc([N+](=O)[O-])c1	x	10	x	4.4*	x
CCCc1ccc(Oc2cn[nH]c2-c2ccc(O)c(C)c2O)cc1	82	52	96	39	56
O=C(NCC1CCCO1)C(c1cccs1)N(Cc1cccs1)C(=O)Cn1nnc(-c2cccs2)n1 (stereo not drawn)	83	71	103	76	94
CN1CCCN(C(c2ccccc2)c2ccc(Cl)cc2)CC1 (stereo not drawn)	25*	16	65	17	77
Nc1nnc(-c2cccnc2)s1	72	94	105	91	95
CO/N=C/C(=N\Nc1ccc(C)cc1)C(=O)c1ccc(OC)cc1	22*	32	55	28	54
Cc1cccc(C)c1OCC(=O)OC/C(O)=C(\C#N)c1nc2ccccc2[nH]1	x	11	x	10	x
CCCCNS(=O)(=O)c1ccc2nc(SCC(=O)Nc3sccc3C#N)[nH]c2c1	21*	54	94	47	50
COc1ccc(OC)c(N=CC2=C(O)CC(C)(C)CC2=O)c1	94	86	97	88	96
Cc1ccc(SCC(=O)Nc2ccccc2C(=O)O)cc1	97	102	99	96	80
COc1ccc(NC(=O)c2cc(SC)ccc2Cl)cc1	x	40	x	48	x
CN1CC=C2C(C#N)=C(N)C(C#N)(C#N)C(c3cccc(Cl)c3Cl)C2C1 (stereo not drawn)	15*	89	78	84	71
COc1ccc(-n2nc(C(=O)Nc3ccc4c(c3)OCO4)c3c4ccccc4n(C)c3c2=O)cc1	85	x	93	x	88
Cc1ccc2oc(=O)c3cnn(CC(=O)N(CCC(C)C)Cc4ccco4)c3c2c1	38*	90	97	94	71
CC(=O)C1=C(C)NC(SCC(=O)c2ccccc2)=C(C#N)C1c1ccco1 (stereo not drawn)	63	51	x	64	72
